Assay results taken from PMC10072273 (International Journal of Nanomedicine, 2023).

Columns and labels:
p62 = experiment: mRNA expression; type: cell-based, human; details: RAJI cells, ibrutinib 15 µM, 24 h
How it was run: (§1)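 RAJI cells treated 24 h with test nanomaterial (347, 174, 84 µM) or reference BTK inhibitor (30, 15 µM). Total RNA extracted with TRIzol and 1 µg reverse-transcribed. qPCR run as 95°C 60 s, then 40 cycles of 95°C 15 s, primer-specific annealing 30 s, 72°C 30 s, with melt-curve check. Expression by 2−ΔΔCT vs HPRT1. ≥4 experiments, mean ± SD, ANOVA with Dunnett's test vs untreated.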

[1] = test system: calcium levels in RAJI cells; experiment: Calcium assay; type: cell-based, human; details: 24 h, HDGF 347 and 174 µM, ibrutinib 30 and 15 µM
How it was run: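 RAJI cells seeded at 40,000/well and held 24 h at 37°C. Medium was replaced with test nanomaterial (347, 174 µM) or reference BTK inhibitor (30, 15 µM) for 24 h. Cells were washed in cold PBS, loaded with Fluo-4 AM (5 µM, 30 min, 37°C), washed, and resuspended in serum-free, phenol-red-free DMEM. Fluorescence read at ex 485/em 520 nm. ≥3 experiments, mean ± SD, ANOVA with Dunnett's test vs untreated.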

NFAT = experiment: mRNA expression; type: cell-based, human; details: RAJI cells, 24 h
How it was run: as §1

c-Myc = experiment: Immunoblotting in RAJI cells after anti-IgM stimulation; type: cell-based, human; details: 20 µM ibrutinib, 24 h
How it was run: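 RAJI cells seeded at 500,000 per dish. Next day they were stimulated with anti-human IgM (12 µg/mL, 10 min), then the medium was replaced with test nanomaterial (347, 174 µM) or reference inhibitor (20 µM) for 24 h. Lysed on ice in RIPA with protease/phosphatase inhibitors and EDTA, then BCA-normalised SDS-PAGE onto nitrocellulose. Primary antibodies 1:1000 overnight at 4°C, loading controls 1:2000, HRP secondary, chemiluminescence, densitometry. 4–5 experiments.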

ARID3A = experiment: mRNA expression; type: cell-based, human; details: RAJI cells, 30 µM ibrutinib, 24 h
How it was run: as §1

K562 cells = experiment: Cytotoxicity; type: cell-based; details: Homo sapiens, K562, 72 h, read-out: Antiproliferative activity IC50, K562 cells
How it was run: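 K562 cells were grown in RPMI-1640 with 10% heat-inactivated FBS and penicillin/streptomycin at 37°C, 5% CO2. Seeded at 8,000 cells/well, rested 24 h, then exposed 72 h to a concentration series. MTS reagent was added in phenol-red-free DMEM for 1 h at 37°C and absorbance read at 490 nm. Response was taken relative to control and IC50 fitted. Triplicates per experiment, 3–4 experiments.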

BTK = experiment: mRNA expression; type: cell-based, human; details: RAJI cells, ibrutinib, 24 h
How it was run: as §1

TLR8 = experiment: mRNA expression; type: cell-based, human; details: RAJI cells, 24 h
How it was run: as §1

SMILES: C=CC(=O)N1CCC[C@@H](n2nc(-c3ccc(Oc4ccccc4)cc3)c3c(N)ncnc32)C1 [ibrutinib]
- Expression of p62 (p62): almost three-fold increase
- Cellular calcium levels [1]: drop dramatically
- Expression of NFAT (NFAT): significant decrease
- c-Myc protein expression (c-Myc): slight downregulation
- Expression of ARID3A (ARID3A): almost two-fold downregulation
- IC50 (K562 cells): 850 nM
- BTK gene expression (BTK): increased
- Expression of TLR8 (TLR8): significant decrease
